{"data": "Experimental data pooled from the literature", "matrix": "plasma", "note": "Compare with care: the assays were run in different laboratories."}
{"Compound": "COc1cc(OC)c2nccc(N3CCc4c(cc(Cn5ccnc5)cc4-c4cn(C)nc4C(F)(F)F)C3=O)c2c1", "host": "male CD-1 mouse", "route": "intravenous", "dose": "3 mg/kg", "Vd": "2 L/kg"}
{"Compound": "CCNc1nc2c(c(N3CC(=O)Nc4cc(OC)ccc43)n1)CCC2", "host": "female C57BL/6 mouse", "route": "intravenous", "dose": "4 mg/kg", "notes": "single dose", "Vd": "4.7 L/kg"}
{"Compound": "Cc1ccc2cncc(N3CCc4c(cc(Cn5ccnc5)cc4-c4cn(C)nc4C(F)(F)F)C3=O)c2c1", "host": "male CD-1 mouse", "route": "intravenous", "dose": "3 mg/kg", "Vd": "0.8 L/kg"}
{"Compound": "C=CC(=O)N1CC2CC(n3nc(-c4ccc(C(=O)Nc5ccccn5)cc4)c4c(N)ncnc43)CC2C1 (stereo not drawn)", "host": "male BALB/c mouse", "route": "intravenous", "dose": "1 mg/kg", "Vd": "0.67 L/kg"}
{"Compound": "COc1cc(C2Oc3cc([C@H]4Oc5cc(O)cc(O)c5C(=O)[C@@H]4O)ccc3OC2CO)ccc1O (stereo partly drawn)", "host": "male CD-1 mouse", "route": "intravenous", "dose": "2 mg/kg", "Vd": "2.51 L/kg"}
{"Compound": "CCc1cc(OC)c2nccc(N3CCc4c(cc(Cn5ccnc5)cc4-c4cn(C)nc4C(F)(F)F)C3=O)c2c1", "host": "male CD-1 mouse", "route": "intravenous", "dose": "3 mg/kg", "Vd": "0.7 L/kg"}
{"Compound": "COc1cc(C(=O)N2CCC(N3CCN(C)CC3)CC2)ccc1Nc1ncc2c(n1)N(C)c1ccccc1C(=O)N2C", "host": "mouse", "route": "intravenous", "dose": "1 mg/kg", "Vd": "1.71 L/kg"}
{"Compound": "COc1nc(-c2cc(C)c(N[C@@H](C)c3ccc(F)cc3)nn2)ccc1-n1cnc(C)c1", "host": "male CD-1 mouse", "route": "intravenous", "dose": "1 mg/kg", "notes": "single dose", "Vd": "1.02 L/kg"}
{"Compound": "CNCCN(C)c1cc(C#N)cc(CCc2cc(C)cc(N)n2)c1", "host": "male BALB/c mouse", "route": "intravenous", "dose": "2 mg/kg", "Vd": "14.8 L/kg"}
{"Compound": "COc1ccc(C(O)COc2ccc(-c3csc(-c4ccc(OCC(O)c5ccc(OC)c(OC)c5)cc4)n3)cc2)cc1OC (stereo not drawn)", "host": "C57BL/6 mouse", "route": "intravenous", "dose": "3 mg/kg", "Vd": "1.5 L/kg"}
{"Compound": "CC[C@H](C)[C@@H]1NC(=O)[C@@](C)(NC(=O)[C@H](CCCNC(=N)N)NC(=O)[C@H](CC(C)C)NC(=O)[C@@H](NC(=O)[C@H](CCC(N)=O)NC(=O)[C@H](CC(C)C)NC(C)=O)[C@@H](C)O)CCCC=CCCC[C@@](C)(C(=O)N[C@@H](CC(C)C)C(=O)N[C@@H](Cc2ccc3ccccc3c2)C(N)=O)NC(=O)[C@H](CCCNC(=N)N)NC(=O)[C@H](CCC(N)=O)NC1=O", "host": "male BALB/c mouse", "route": "intravenous", "dose": "5 mg/kg", "Vd": "0.0692 L/kg"}
{"Compound": "CC(C)(C)c1ccc(O)c(CN(Cc2cc(C(C)(C)C)ccc2O)C2CCC(NC(N)=O)CC2)c1 (stereo not drawn)", "host": "male C57BL/6 mouse", "route": "intraperitoneal", "dose": "5 mg/kg", "notes": "single dose", "Vd": "2.4 L"}
